{"data": "Results collected from several papers", "target": "Tyrosine-protein kinase HCK (HCK, Homo sapiens, UniProt P08631)"}
{"assay": "enzyme activity, inhibitor, radiometric", "setting": "1 µM", "endpoint": "inhibition", "result": "98%", "SMILES": "CNC(=O)c1cc2c(Oc3ccc(NC(=O)C4(C(=O)Nc5ccc(F)cc5)CC4)cc3)ccnc2cc1OC"}
{"assay": "enzyme activity, inhibitor", "setting": "1 µM", "endpoint": "activity vs control", "result": "4%", "SMILES": "Cc1ccc(C(=O)NCc2ccsc2)cc1C#Cc1cn(C(C)C)c2ncnc(N)c12"}
{"assay": "cell-free assay, competition with immobilised ligand", "setting": "1 µM", "endpoint": "remaining binding", "result": "98%", "SMILES": "CNCc1ccccc1-c1csc([C@H](C)Nc2nc(C)nc3cc(OC)c(OC)cc23)c1"}
{"assay": "cell-free assay", "setting": "0.5 µM", "endpoint": "remaining signal", "result": "93.2%", "SMILES": "COc1cc2c(N3CCN(C(=O)Nc4ccc(OC(C)C)cc4)CC3)ncnc2cc1OCCCN1CCCCC1"}
{"assay": "enzyme activity, inhibitor", "setting": "0.3 µM", "endpoint": "inhibition", "result": "22%", "SMILES": "CCN(CC)CCNC(=O)c1c(C)[nH]c(/C=C2\\C(=O)Nc3ccc(F)cc32)c1C"}
{"assay": "enzyme activity, inhibitor", "setting": "10 µM", "endpoint": "remaining activity", "result": "95%", "SMILES": "Cc1sc(C(=O)NC2COC2)cc1-n1cc(NC(=O)Nc2c(F)cccc2Cl)cn1"}
{"assay": "enzyme activity, inhibitor", "setting": "10 µM", "endpoint": "inhibition", "result": "90%", "SMILES": "Cc1ccc(Nc2nccc(N(C)c3ccc4c(C)n(C)nc4c3)n2)cc1S(N)(=O)=O"}
{"assay": "enzyme activity, inhibitor", "setting": "1 µM", "endpoint": "inhibition", "result": "91%", "SMILES": "COc1cc2ncnc(Nc3ccc(Oc4ccccc4)cc3C)c2cc1OC"}
{"assay": "enzyme activity, inhibitor", "setting": "10 µM", "endpoint": "remaining activity", "result": "-1%", "SMILES": "Cc1ccc(NC(=O)c2ccc(C)c(C(F)(F)F)c2)cc1C#Cc1nn(C2CCC(O)CC2)c2ncnc(N)c12 (stereo not drawn)"}
{"assay": "cell-free assay, competition with immobilised ligand", "setting": "1 µM", "endpoint": "remaining binding", "result": "100%", "SMILES": "O=C(Nc1ccc(Oc2ccc(F)cc2)cc1)N1CCc2ncccc2[C@H]1c1ccc(F)cc1"}
{"assay": "enzyme activity, inhibitor", "setting": "0.1 µM", "endpoint": "inhibition", "result": "6.1%", "SMILES": "CC/C(=N\\NC(=O)NCc1cccc(O)c1)c1ccc(O)c(C)c1O"}
{"assay": "enzyme activity, inhibitor", "setting": "1 µM", "endpoint": "remaining activity", "result": "99%", "SMILES": "COc1cc(Cl)c(C(=O)N[C@@H](CN[C@H]2CC[C@@H](N)CC2)Cc2ccc(C#N)cc2)cc1-c1ccc(CN[C@H](C)c2ccc(C)cc2)o1"}
{"assay": "cell-free assay, competition with immobilised ligand", "setting": "1 µM", "endpoint": "remaining binding", "result": "85%", "SMILES": "O=S(=O)(NC1CCC(c2cc(F)ccc2F)(S(=O)(=O)c2ccc(Cl)cc2)CC1)C(F)(F)F (stereo not drawn)"}
{"assay": "cell-free assay", "setting": "0.5 µM", "endpoint": "remaining signal", "result": "86.5%", "SMILES": "CS(=O)(=O)CCNCc1ccc(-c2ccc3ncnc(Nc4ccc(OCc5cccc(F)c5)c(Cl)c4)c3c2)o1"}
{"assay": "cell-free assay, competition with immobilised ligand", "setting": "0.1 µM", "endpoint": "remaining binding", "result": "100%", "SMILES": "CNC(=O)c1ccc(Nc2ncc(C(F)(F)F)c(NCc3nccnc3N(C)S(C)(=O)=O)n2)cc1"}
{"assay": "enzyme activity, inhibitor", "setting": "0.5 µM", "endpoint": "remaining activity", "result": "≤ 50%", "SMILES": "Cc1ccc(NC(=O)c2ccc(CN3CCN(C)CC3)cc2)cc1Nc1nccc(-c2cncc(-c3oncc3C)c2)n1"}
{"assay": "cell-free assay, competition with immobilised ligand", "setting": "1 µM", "endpoint": "remaining binding", "result": "69%", "SMILES": "Cc1c(NC(=O)c2cc(C(N)=O)nc3cc(F)ccc23)c(C(F)(F)F)nn1Cc1ccc(C#N)cc1"}
{"assay": "enzyme activity, inhibitor, FRET", "setting": "1 µM", "endpoint": "inhibition", "result": "2%", "SMILES": "CN(C)C1CCN(CC#Cc2nn(C3CCCC3)c3nc(NCc4ccccc4)ncc23)C1 (stereo not drawn)"}
{"assay": "cell-free assay, competition with immobilised ligand", "setting": "1 µM", "endpoint": "remaining binding", "result": "98.7%", "SMILES": "Cc1cc(NC(=O)c2cccc(S(F)(F)(F)(F)F)c2)cc(-n2ccn3nc(-c4cccnc4)cc23)c1"}
{"assay": "cell-free assay", "setting": "0.5 µM", "endpoint": "remaining signal", "result": "83.2%", "SMILES": "O=C1Nc2ccc(Cl)cc2C1=Cc1cc(Cl)c(O)c(Cl)c1"}
{"assay": "cell-free assay, competition with immobilised ligand", "setting": "1 µM", "endpoint": "remaining binding", "result": "92%", "SMILES": "CCCOc1ccc([C@@H]2[C@@H](C(=O)O)[C@H](c3ccc4c(c3)OCO4)CN2CC(=O)Nc2c(CC)cccc2CC)cc1"}
{"assay": "enzyme activity, inhibitor", "setting": "1 µM", "endpoint": "inhibition", "result": "< 10%", "SMILES": "CCCS(=O)(=O)Nc1ccc(F)c(C(=O)c2c[nH]c3ncc(-c4ccc(Cl)cc4)cc23)c1F"}
{"assay": "cell-free assay, competition with immobilised ligand", "setting": "1 µM", "endpoint": "remaining binding", "result": "89%", "SMILES": "NS(=O)(=O)c1cc(NC(=O)C2(c3ccccc3Cl)CC2)ccc1Oc1cccc(Cl)c1"}
{"assay": "cell-free assay", "setting": "0.5 µM", "endpoint": "remaining signal", "result": "90.3%", "SMILES": "CNC(=O)c1cc(Oc2ccc(NC(=O)Nc3ccc(Cl)c(C(F)(F)F)c3)cc2)ccn1"}
